ChEMBL document CHEMBL1154352, “Toll-like receptor 7 selective synthetic oligoribonucleotide agonists: synthesis and structure-activity relationship studies” (J Med Chem, 2009)
The source made the active and inactive calls. The calls are words filed in the database; no cut-off is given here.

Key:
[1] = biological target: T1, Toll-like receptor 7 (Homo sapiens) (UniProt Q9NYK1); assay: Activation of human TLR7 expressed in HEK293XL assessed as fold induction of NF-kappaB activity at 50 ug/ml after 18 hrs by reporter gene assay relative to control
T1 sequence (whole entry): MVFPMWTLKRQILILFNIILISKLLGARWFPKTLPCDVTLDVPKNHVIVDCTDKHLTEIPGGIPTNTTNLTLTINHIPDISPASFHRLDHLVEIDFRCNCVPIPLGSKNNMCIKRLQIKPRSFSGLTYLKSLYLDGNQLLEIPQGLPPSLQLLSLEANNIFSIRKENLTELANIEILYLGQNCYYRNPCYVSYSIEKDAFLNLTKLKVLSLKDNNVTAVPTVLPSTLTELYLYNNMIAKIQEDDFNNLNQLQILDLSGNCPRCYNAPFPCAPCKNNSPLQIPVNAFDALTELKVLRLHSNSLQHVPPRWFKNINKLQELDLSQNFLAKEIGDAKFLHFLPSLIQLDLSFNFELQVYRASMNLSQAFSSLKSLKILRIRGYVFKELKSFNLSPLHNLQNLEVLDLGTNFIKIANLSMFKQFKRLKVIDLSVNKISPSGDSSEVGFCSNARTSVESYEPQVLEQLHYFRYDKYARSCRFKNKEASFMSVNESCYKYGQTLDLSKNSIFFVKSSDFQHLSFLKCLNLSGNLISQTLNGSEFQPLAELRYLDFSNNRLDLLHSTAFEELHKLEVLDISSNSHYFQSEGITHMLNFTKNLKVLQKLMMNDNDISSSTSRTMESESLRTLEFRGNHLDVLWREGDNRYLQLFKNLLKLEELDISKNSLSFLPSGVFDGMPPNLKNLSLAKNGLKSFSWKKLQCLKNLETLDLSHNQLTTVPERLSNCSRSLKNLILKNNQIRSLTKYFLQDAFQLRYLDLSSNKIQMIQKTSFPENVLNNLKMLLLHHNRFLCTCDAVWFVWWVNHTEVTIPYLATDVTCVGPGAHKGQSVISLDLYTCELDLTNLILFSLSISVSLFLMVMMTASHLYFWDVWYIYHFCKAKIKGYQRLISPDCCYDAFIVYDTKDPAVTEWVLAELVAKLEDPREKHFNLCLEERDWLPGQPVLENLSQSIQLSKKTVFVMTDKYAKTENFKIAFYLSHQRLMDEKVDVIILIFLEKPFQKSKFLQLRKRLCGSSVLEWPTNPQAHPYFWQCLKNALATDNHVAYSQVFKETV
Outline: (§1)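 HEK293 cells stably expressing human TLR7 or TLR8, transiently transfected with SEAP reporter plasmid; medium replaced, SIMRA compounds added, 18 h incubation. Supernatant SEAP measured by QuantiBlue; expressed as fold increase in NF-κB activity over PBS control. Tabulated data at 50 μg/mL, representative of three independent experiments.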

PBMC [2] = assay: Immunomodulatory activity in human PBMC assessed as induction of TNFalpha at 100 ug/ml after 24 hrs; assay type: functional, cell-based
Outline: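 Human PBMCs plated at 5 × 10^6 cells/mL; compounds dissolved in PBS added at various concentrations, 37 °C for 24 h. Supernatant cytokines/chemokines quantified with human Luminex multiplex kit.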

PBMC [3] = assay: Immunomodulatory activity in human PBMC assessed as induction of IFN-alpha at 100 ug/ml after 24 hrs
Splenocyte = assay: Immunomodulatory activity in C57BL/6 mouse splenocytes bearing TLR7 receptor assessed as IL12 release at 100 ug/ml after 24 hrs by ELISA; assay type: functional, cell-based
Outline: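 C57BL/6 splenocytes in RPMI 1640 with 10% FBS, penicillin/streptomycin, 2 mM L-glutamine, plated at 5 × 10^6 cells/mL; compounds in PBS added, 37 °C for 24 h. Supernatant IL-12 and IL-6 by ELISA; representative of three independent experiments.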

[4] = biological target: T2, Toll-like receptor 8 (Homo sapiens) (UniProt Q9NR97); assay: Activation of human TLR8 expressed in HEK293XL assessed as fold induction of NF-kappaB activity at 50 ug/ml after 18 hrs by reporter gene assay relative to control; outline: as §1
T2 sequence (whole entry): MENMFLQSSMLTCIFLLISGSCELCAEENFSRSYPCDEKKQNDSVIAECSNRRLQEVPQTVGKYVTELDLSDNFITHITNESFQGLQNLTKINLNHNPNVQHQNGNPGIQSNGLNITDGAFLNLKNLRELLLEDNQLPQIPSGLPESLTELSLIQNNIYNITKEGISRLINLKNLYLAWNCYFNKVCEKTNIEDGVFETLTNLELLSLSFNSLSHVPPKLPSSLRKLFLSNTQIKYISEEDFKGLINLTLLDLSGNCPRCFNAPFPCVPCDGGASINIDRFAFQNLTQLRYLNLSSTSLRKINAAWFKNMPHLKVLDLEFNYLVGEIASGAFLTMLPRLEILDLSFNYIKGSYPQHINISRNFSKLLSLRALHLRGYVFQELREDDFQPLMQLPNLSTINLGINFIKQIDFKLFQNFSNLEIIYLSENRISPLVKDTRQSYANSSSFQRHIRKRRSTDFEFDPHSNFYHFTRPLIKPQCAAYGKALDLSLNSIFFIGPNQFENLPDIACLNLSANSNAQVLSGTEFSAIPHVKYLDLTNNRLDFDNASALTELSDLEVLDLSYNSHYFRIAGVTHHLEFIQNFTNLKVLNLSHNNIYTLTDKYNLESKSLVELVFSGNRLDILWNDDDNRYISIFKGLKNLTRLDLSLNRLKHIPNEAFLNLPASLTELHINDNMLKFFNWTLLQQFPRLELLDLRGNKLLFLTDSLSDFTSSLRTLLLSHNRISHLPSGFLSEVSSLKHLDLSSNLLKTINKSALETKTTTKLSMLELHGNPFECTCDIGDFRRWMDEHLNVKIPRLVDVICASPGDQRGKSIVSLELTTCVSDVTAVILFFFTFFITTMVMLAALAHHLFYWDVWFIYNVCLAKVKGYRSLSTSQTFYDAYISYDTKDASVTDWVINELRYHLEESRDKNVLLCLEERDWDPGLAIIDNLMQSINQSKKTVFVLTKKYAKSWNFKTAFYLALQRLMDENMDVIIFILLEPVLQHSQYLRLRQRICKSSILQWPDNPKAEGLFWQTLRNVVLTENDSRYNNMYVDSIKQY

[5] = biological target: Toll-like receptor 3 (Homo sapiens) (UniProt O15455); assay: Activation of human TLR3 expressed in HEK293 assessed as induction of NF-kappaB activity reporter gene assay; assay type: cell-based
Toll-like receptor 3 (Homo sapiens), sequence (O15455 whole entry): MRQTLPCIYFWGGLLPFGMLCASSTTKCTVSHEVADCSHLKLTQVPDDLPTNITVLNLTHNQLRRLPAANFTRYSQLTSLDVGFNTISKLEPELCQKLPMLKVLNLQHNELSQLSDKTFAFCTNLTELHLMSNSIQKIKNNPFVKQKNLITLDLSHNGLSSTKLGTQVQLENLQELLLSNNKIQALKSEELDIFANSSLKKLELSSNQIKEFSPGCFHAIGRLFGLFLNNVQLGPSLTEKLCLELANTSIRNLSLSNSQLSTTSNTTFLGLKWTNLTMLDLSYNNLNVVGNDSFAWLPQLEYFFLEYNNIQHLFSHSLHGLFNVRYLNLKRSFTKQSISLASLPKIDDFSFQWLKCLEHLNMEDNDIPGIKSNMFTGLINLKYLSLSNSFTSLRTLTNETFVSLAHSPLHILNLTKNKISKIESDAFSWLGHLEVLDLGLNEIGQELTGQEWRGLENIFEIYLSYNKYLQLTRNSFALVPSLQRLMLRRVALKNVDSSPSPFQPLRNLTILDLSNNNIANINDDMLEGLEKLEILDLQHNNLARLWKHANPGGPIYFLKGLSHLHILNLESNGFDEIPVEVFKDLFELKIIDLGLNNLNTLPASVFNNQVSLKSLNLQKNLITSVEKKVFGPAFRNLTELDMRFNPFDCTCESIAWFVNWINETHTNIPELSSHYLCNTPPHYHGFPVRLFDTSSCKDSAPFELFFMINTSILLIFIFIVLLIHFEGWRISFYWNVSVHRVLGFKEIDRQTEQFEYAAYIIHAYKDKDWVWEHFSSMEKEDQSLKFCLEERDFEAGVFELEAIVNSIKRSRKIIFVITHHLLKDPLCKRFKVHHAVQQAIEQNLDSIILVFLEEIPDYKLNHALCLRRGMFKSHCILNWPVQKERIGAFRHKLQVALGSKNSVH

Row | SMILES | fold change (FC) [1] | Activity (PBMC [2]) | IFN-alpha (PBMC [3]) | Activity (Splenocyte) | fold change (FC) [4] | Activity [5]
1 | Nc1ccn([C@@H]2O[C@H](COP(=O)(S)O[C@H]3[C@@H](O)[C@H](n4cnc5c(N)ncnc54)O[C@@H]3CO)[C@@H](OP(=O)(S)OC[C@H]3O[C@@H](n4ccc5c(=O)[nH]c(N)nc54)[C@H](O)[C@@H]3OP(=O)(S)OC[C@H]3O[C@@H](n4ccc(N)nc4=O)[C@H](O)[C@@H]3OP(=O)(S)OC[C@H]3O[C@@H](n4ccc(=O)[nH]c4=O)[C@H](O)[C@@H]3OP(=O)(S)OC[C@H]3O[C@@H](n4ccc5c(=O)[nH]c(N)nc54)[C@H](O)[C@@H]3OP(=O)(S)OC[C@H]3O[C@@H](n4cnc5c(N)ncnc54)[C@H](O)[C@@H]3OP(=O)(S)OC[C@H]3O[C@@H](n4ccc5c(=O)[nH]c(N)nc54)[C@H](O)[C@@H]3OP(=O)(S)OC[C@H]3O[C@@H](n4ccc(N)nc4=O)[C@H](O)[C@@H]3OP(=O)(S)OC[C@H]3O[C@@H](n4ccc(=O)[nH]c4=O)[C@H](O)[C@@H]3OP(=O)(S)OC[C@H]3O[C@@H](n4ccc(=O)[nH]c4=O)[C@H](O)[C@@H]3OP(=O)(S)OCC(O)COP(=O)(S)O[C@H]3[C@@H](O)[C@H](n4ccc(=O)[nH]c4=O)O[C@@H]3COP(=O)(S)O[C@H]3[C@@H](O)[C@H](n4ccc(=O)[nH]c4=O)O[C@@H]3COP(=O)(S)O[C@H]3[C@@H](O)[C@H](n4ccc(N)nc4=O)O[C@@H]3COP(=O)(S)O[C@H]3[C@@H](O)[C@H](n4ccc5c(=O)[nH]c(N)nc54)O[C@@H]3COP(=O)(S)O[C@H]3[C@@H](O)[C@H](n4cnc5c(N)nc(N)nc54)O[C@@H]3COP(=O)(S)O[C@H]3[C@@H](O)[C@H](n4ccc5c(=O)[nH]c(N)nc54)O[C@@H]3COP(=O)(S)O[C@H]3[C@@H](O)[C@H](n4ccc(=O)[nH]c4=O)O[C@@H]3COP(=O)(S)O[C@H]3[C@@H](O)[C@H](n4ccc(N)nc4=O)O[C@@H]3COP(=O)(S)O[C@H]3[C@@H](O)[C@H](n4ccc5c(=O)[nH]c(N)nc54)O[C@@H]3COP(=O)(S)O[C@H]3[C@@H](O)[C@H](n4ccc(N)nc4=O)O[C@@H]3COP(=O)(S)O[C@H]3[C@@H](O)[C@H](n4cnc5c(N)ncnc54)O[C@@H]3CO)[C@H]2O)c(=O)n1 (some centres not stated) | 26.6 | 1410 pg/mL | 188 pg/mL | Active | 0.9 | inactive
2 | Nc1ccn([C@@H]2O[C@H](COP(=O)(S)O[C@H]3[C@@H](O)[C@H](n4ccc5c(=O)[nH]c(N)nc54)O[C@@H]3CO[C@H]3[C@@H](O)[C@H](n4cnc5c(N)ncnc54)O[C@@H]3COP(=O)(S)O[C@H]3[C@@H](O)[C@H](n4ccc5c(=O)[nH]c(N)nc54)O[C@@H]3COP(=O)(S)O[C@H]3[C@@H](O)[C@H](n4ccc(=O)[nH]c4=O)O[C@@H]3COP(=O)(S)O[C@H]3[C@@H](O)[C@H](n4ccc(N)nc4=O)O[C@@H]3COP(=O)(S)O[C@H]3[C@@H](O)[C@H](n4ccc5c(=O)[nH]c(N)nc54)O[C@@H]3COP(=O)(S)O[C@H]3[C@@H](O)[C@H](n4ccc(=O)[nH]c4=O)O[C@@H]3COP(=O)(S)O[C@H]3[C@@H](O)[C@H](n4ccc(=O)[nH]c4=O)O[C@@H]3CO)[C@@H](OP(=O)(S)OC[C@H]3O[C@@H](n4ccc(=O)[nH]c4=O)[C@H](O)[C@@H]3OP(=O)(S)OC[C@H]3O[C@@H](n4ccc(=O)[nH]c4=O)[C@H](O)[C@@H]3OP(=O)(S)OCC(O)COP(=O)(S)O[C@H]3[C@@H](O)[C@H](n4ccc(=O)[nH]c4=O)O[C@@H]3COP(=O)(S)O[C@H]3[C@@H](O)[C@H](n4ccc(=O)[nH]c4=O)O[C@@H]3COP(=O)(S)O[C@H]3[C@@H](O)[C@H](n4ccc(N)nc4=O)O[C@@H]3COP(=O)(S)O[C@H]3[C@@H](O)[C@H](n4ccc5c(=O)[nH]c(N)nc54)O[C@@H]3CO[C@H]3[C@@H](O)[C@H](n4cnc5c(N)ncnc54)O[C@@H]3COP(=O)(S)O[C@H]3[C@@H](O)[C@H](n4ccc5c(=O)[nH]c(N)nc54)O[C@@H]3COP(=O)(S)O[C@H]3[C@@H](O)[C@H](n4ccc(=O)[nH]c4=O)O[C@@H]3COP(=O)(S)O[C@H]3[C@@H](O)[C@H](n4ccc(N)nc4=O)O[C@@H]3COP(=O)(S)O[C@H]3[C@@H](O)[C@H](n4ccc5c(=O)[nH]c(N)nc54)O[C@@H]3COP(=O)(S)O[C@H]3[C@@H](O)[C@H](n4ccc(=O)[nH]c4=O)O[C@@H]3COP(=O)(S)O[C@H]3[C@@H](O)[C@H](n4ccc(=O)[nH]c4=O)O[C@@H]3CO)[C@H]2O)c(=O)n1 (some centres not stated) | 26.7 | 415 pg/mL | 145 pg/mL | Active | 0.4 | inactive
